Test results taken from ChEMBL document CHEMBL4627381, “Licochalcone A Selectively Resensitizes ABCG2-Overexpressing Multidrug-Resistant Cancer Cells to Chemotherapeutic Drugs” (J Nat Prod, 2020).

Columns and labels:
[1] = system: HEK293; assay: Effect on Colchicine-induced cytotoxicity against HEK293 cells assessed as fold change in colchicine IC50 at 1 uM after 72 hrs by CCK8 assay relative to colchicine IC50; type: cell-based; details: human, hek293, 72 h
How it was run: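 Reversal assay in parental pcDNA-HEK293 and transfected HEK293 lines (ABCB1 for colchicine, ABCC1 for etoposide, ABCG2 for mitoxantrone/topotecan). Substrate drug series was given with or without nontoxic modulator (0.5, 1.0, 2.0 or 3.0 μM) for 72 h, with a CCK-8 read-out. Fold-reversal is substrate IC50 without modulator divided by IC50 with modulator. Three independent experiments.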

[2] = biological target: ATP-dependent translocase ABCB1 (Homo sapiens, UniProt P08183); assay: Reversal of human ABCB1-mediated multidrug resistance in HEK293/MDR19 cells assessed as fold change in colchicine IC50 at 1 uM after 72 hrs by CCK8 relative to colchicine IC50; type: cell-based
How it was run: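 Cells were seeded at 5000/well for 24 h, then given colchicine, etoposide, mitoxantrone or topotecan ± non-toxic modulator (0.5–3.0 μM) for 72 h, with DMSO up to 0.5%. IC50 came from fitted curves (mean ± SD, three experiments). Fold-reversal = IC50 without modulator ÷ IC50 with modulator.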

[3] = system: S1; assay: Induction of apoptosis in human S1 cells assessed as viable cells at 5 uM incubated for 48 hrs by annexin V/propidium iodide staining based flow cytometry (reference value: 94.1%); type: functional; details: S1, 48 h, read-out: Activity
[4] = system: S1; assay: Induction of apoptosis in human S1 cells assessed as necrotic cells at 5 uM incubated for 48 hrs by annexin V/propidium iodide staining based flow cytometry (reference value: 0.2%); type: functional
[5] = system: S1; assay: Induction of apoptosis in human S1 cells assessed as late apoptotic cells at 5 uM incubated for 48 hrs by annexin V/propidium iodide staining based flow cytometry (reference value: 3.6%); type: functional
How it was run: (§1)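 S1 cells were exposed for 48 h to DMSO, 10 μM compound, 5 μM topotecan, or 5 μM topotecan plus 10 μM compound. They were then stained with 1.25 μg/mL annexin V–FITC and 0.1 mg/mL PI for 15 min at room temperature. 10000 cells per sample were analysed by flow cytometry; three independent experiments.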

[6] = system: S1; assay: Induction of apoptosis in human S1 cells assessed as early apoptotic cells at 5 uM incubated for 48 hrs by annexin V/propidium iodide staining based flow cytometry (reference value: 2%); type: functional; how it was run: as §1

ATP-dependent translocase ABCB1, sequence (P08183 whole entry): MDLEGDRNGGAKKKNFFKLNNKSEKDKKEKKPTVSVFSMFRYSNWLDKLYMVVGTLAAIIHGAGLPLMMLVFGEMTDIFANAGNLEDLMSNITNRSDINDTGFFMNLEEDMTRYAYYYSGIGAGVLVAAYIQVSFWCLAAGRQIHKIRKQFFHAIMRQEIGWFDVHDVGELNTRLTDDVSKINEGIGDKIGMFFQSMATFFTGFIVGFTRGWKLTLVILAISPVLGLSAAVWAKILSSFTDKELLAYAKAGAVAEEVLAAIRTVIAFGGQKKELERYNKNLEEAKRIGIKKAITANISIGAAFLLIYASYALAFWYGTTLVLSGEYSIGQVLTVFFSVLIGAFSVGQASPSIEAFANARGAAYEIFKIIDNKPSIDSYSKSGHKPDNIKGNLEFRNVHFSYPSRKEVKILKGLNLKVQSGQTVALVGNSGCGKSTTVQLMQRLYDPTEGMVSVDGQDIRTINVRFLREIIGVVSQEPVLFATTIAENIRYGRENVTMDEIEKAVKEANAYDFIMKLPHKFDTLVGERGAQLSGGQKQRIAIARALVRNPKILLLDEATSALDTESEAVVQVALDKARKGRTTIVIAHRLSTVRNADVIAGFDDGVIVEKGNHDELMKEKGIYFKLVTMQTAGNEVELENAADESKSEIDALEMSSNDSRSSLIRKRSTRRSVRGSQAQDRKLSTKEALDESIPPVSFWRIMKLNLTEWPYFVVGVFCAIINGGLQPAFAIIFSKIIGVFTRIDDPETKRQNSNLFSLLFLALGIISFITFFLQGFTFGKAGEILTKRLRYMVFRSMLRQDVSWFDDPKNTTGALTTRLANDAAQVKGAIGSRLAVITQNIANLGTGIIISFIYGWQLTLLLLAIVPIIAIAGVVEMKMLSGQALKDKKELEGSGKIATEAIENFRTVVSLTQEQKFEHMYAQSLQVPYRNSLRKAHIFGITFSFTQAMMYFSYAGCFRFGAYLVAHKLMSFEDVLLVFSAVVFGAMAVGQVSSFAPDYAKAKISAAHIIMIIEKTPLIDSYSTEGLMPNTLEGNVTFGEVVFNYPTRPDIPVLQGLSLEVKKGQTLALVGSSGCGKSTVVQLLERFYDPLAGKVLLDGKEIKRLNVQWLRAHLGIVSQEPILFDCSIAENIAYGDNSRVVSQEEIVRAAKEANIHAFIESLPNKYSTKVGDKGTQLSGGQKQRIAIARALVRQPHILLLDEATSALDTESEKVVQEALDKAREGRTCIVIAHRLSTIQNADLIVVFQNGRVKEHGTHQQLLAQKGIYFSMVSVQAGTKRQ

fold change (FC) [2] | Compound | fold change (FC) [1] | viability at 5 µM [3] | Activity [4] | Activity [5] | Activity [6]
12.5 | COc1cc2c(cc1OC)CN(CCc1ccc(NC(=O)c3cc(OC)c(OC)cc3NC(=O)c3cnc4ccccc4c3)cc1)CC2 | 1.1 |  |  |  | 
 | CC[C@@]1(O)C(=O)OCc2c1cc1n(c2=O)Cc2cc3c(CN(C)C)c(O)ccc3nc2-1 [TOPOTECAN] |  | 42.7% | 3.5% | 22.7% | 31.2%
